Test results as given in ChEMBL document CHEMBL1137523, “Efficient one-pot synthesis of biologically active polysubstituted aromatic amines” (Bioorg Med Chem, 2007).
≈ marks a conversion by molar mass, not a printed value. Calls of active or inactive are those of the source. The rule behind the calls is not given here.

Key:
[1] = test system: L929; test: Growth inhibition of mouse L929 cells below 40 ug/mL after 5 days by MTT assay; type: functional, cell-based
In short: (§1)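 L-929 cells (DSMZ) were grown in DME with 10% newborn calf serum at 37 °C, 10% CO2, in humid air. In microtiter plates, a suspension of 50,000 cells/mL was added to a serial dilution of inhibitor (2:1 cell suspension to dilution). Metabolic activity per well was read by MTT after 5 days.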

[2] = test system: L929; test: Growth inhibition of mouse L929 cells after 5 days by MTT assay; type: functional, cell-based; details: L929, 120 h; in short: as §1
[3] = test system: Potorous tridactylus; test: Effect on cell morphology in PtK2 potoroo cells assessed as changes in morphology at 50 ug/mL after 18 hrs

SMILES | Activity [1] | IC50 [2] [µg/mL] | Activity [3]
COc1ccc(N(Cc2ccccc2)Cc2ccccc2OC)cc1 | inactive | > 40 | 
COc1ccc(NCC(C)C)cc1 | inactive | > 40 | 
COc1ccc(N(Cc2ccccc2)Cc2ccccc2)cc1 |  | 12 (≈ 39.6 µM) | 
COc1ccc(N(Cc2ccccc2)CC(C)C)cc1 |  | 10 (≈ 37.1 µM) | 
COc1ccc(NCc2ccccc2OC)cc1 |  | 25 (≈ 103 µM) | 
COc1ccc(NC(C)c2ccsc2)cc1 (stereo unspecified) |  | 30 (≈ 129 µM) | 
c1ccc(CNc2ccccn2)cc1 |  | 35 (≈ 190 µM) | 
O=C(O)Cc1ccc(NCc2ccccc2)cc1 |  | > 40 | 
Cc1ccc(N(Cc2ccccc2)CC(C)C)cc1 |  | 5 (≈ 19.7 µM) | Active
COc1ccc(NC(C)c2ccccc2)cc1 (stereo unspecified) |  | 30 (≈ 132 µM) | 
Cc1ccc(N(CC(C)C)CC(C)C)cc1 |  | 13 (≈ 59.3 µM) | 
COc1ccc(N(Cc2ccc([N+](=O)[O-])cc2)Cc2ccccc2OC)cc1 |  | > 40 | 
COc1ccc(N(Cc2ccccc2OC)CC(C)C)cc1 |  | 15 (≈ 50.1 µM) | 
CCCCCCCCCN(CC(C)C)c1ccc(OC)cc1 |  | 20 (≈ 65.5 µM) | 
Cc1ccc(NCc2ccccc2)cc1 [N-BENZYL-4-METHYLANILINE] | inactive | > 40 | 
COc1ccc(NCc2ccc([N+](=O)[O-])cc2)cc1 |  | > 40 | 
COc1ccc(N(Cc2ccccc2)Cc2ccc([N+](=O)[O-])cc2)cc1 |  | > 40 | 
COc1ccc(N(Cc2ccc([N+](=O)[O-])cc2)CC(C)C)cc1 | inactive | > 40 | 
O=[N+]([O-])c1cc(O)ccc1NCc1ccccc1 |  | 9 (≈ 36.8 µM) | Active
CCCCCCCCCNc1ccc(OC)cc1 |  | 12 (≈ 48.1 µM) | 
Cc1ccc(N(Cc2ccccc2)Cc2ccccc2)cc1 |  | 11 (≈ 38.3 µM) | 
COc1ccc(N(CC(C)C)CC(C)C)cc1 |  | 25 (≈ 106 µM) | 
COc1ccc(CNc2ccc(O)c([N+](=O)[O-])c2)cc1 |  | 20 (≈ 72.9 µM) | 
COc1ccc(NC(C)c2ccco2)cc1 (stereo unspecified) |  | 40 (≈ 184 µM) | 
CC(=O)c1ccc(NCc2ccccc2)cc1 |  | 22 (≈ 97.7 µM) | 
